Paper PMC12393906 (Molecular Therapy, 2025)

Tests used:
Recombinant human ERO1α = molecular target: T1, Recombinant human ERO1α (Homo sapiens, UniProt Q96HE7); assay: fluorescence-based ERO1α activity assay; type: biochemical; settings: read-out: IC50 (ERO1α activity); mean ± SD, n = 3
T1 sequence (Q96HE7 24-468): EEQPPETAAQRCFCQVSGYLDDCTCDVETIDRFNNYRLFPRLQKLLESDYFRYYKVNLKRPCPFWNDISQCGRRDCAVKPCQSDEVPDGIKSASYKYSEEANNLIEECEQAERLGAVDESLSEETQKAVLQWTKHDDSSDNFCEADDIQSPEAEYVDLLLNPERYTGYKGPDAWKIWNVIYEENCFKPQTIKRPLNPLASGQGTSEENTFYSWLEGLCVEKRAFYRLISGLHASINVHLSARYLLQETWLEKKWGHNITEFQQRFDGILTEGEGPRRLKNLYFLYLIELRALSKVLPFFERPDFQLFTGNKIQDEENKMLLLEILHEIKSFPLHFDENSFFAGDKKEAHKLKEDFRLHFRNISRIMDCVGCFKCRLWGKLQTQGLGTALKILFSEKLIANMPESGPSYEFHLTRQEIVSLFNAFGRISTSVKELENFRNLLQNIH

Amplex Red assay = type: biochemical; settings: Figure 1M, concentration not given
mouse platelets [1] = assay: Flow cytometry of P-selectin exposure and αIIbβ3 integrin activation; type: cell-based
Method in brief: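 Washed mouse platelets (2 × 10^8/mL in HEPES-Tyrode; C57BL/6 or Ero1α/β-null) were pretreated 20 min at 37°C with 0.1% DMSO vehicle or test compound. Agonist was added for 5 min at 37°C. Cells were stained 15 min with labelled anti-P-selectin or JON/A (activated αIIbβ3) and read by flow cytometry as geometric mean fluorescence intensity.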

human platelets = assay: Platelet aggregation assay and ATP secretion; type: cell-based; settings: 1 μM; 0.015 U/ml thrombin or 0.05 µg/ml CRP
Method in brief: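 Washed human platelets, isolated from ACD blood with PGE1 washes and resuspended in HEPES-Tyrode, were pretreated 20 min at 37°C with 0.1% DMSO vehicle or test compound. After agonist addition, aggregation and ATP secretion were recorded in a lumi-aggregometer at 37°C, stirring at 1,000 rpm.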

mouse platelets [2] = assay: Serotonin secretion; type: cell-based; settings: 2.5 or 5 μM
mouse platelets [3] = assay: Detection of intracellular ROS; type: cell-based; settings: 5 μM
Method in brief: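 Platelets from C57BL/6, WT control or Ero1α/β CKO mice were pretreated 20 min at 37°C with or without 0.1% DMSO vehicle or test compound. They were loaded with 1 μM DCF for 10 min, then stimulated 5 min with thrombin or CRP, or left unstimulated. DCF fluorescence was read by flow cytometry.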

mouse platelets [4] = assay: CCL5/RANTES in platelet releasates; type: cell-based
Method in brief: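 Washed mouse platelets (5 × 10^8 cells/mL) were pretreated 20 min at 37°C with 0.1% DMSO vehicle or test compound. They were then stimulated 10 min with 0.01 U/mL thrombin or 0.05 μg/mL CRP. CCL5/RANTES in the collected supernatant was quantified by ELISA.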

mouse blood = assay: Flow chamber assay on collagen-coated surfaces under arterial shear; type: cell-based; settings: 5 μM, 50 dyne/cm^2
Method in brief: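 Plates were coated with fibrillar type 1 collagen (100 μg/mL, 1 h, 37°C) and washed with PBS/0.05% BSA. ACD-anticoagulated blood was treated 15 min at 37°C with 0.1% DMSO vehicle or 5 μM test compound, then labelled with 1 μM DiOC6 for 5 min. After adding 6 mM CaCl2 and 3 mM MgCl2, blood was perfused at 50 dyne/cm2 (mouse blood: 2 min). Surface coverage and thrombus volume were measured by epifluorescence.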

pancreatic islet cells = assay: Glucose-stimulated insulin secretion and insulin content; type: cell-based, mouse; settings: 1 or 5 μM; high glucose (16.7 mM)
Method in brief: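 Islets were isolated by bile-duct perfusion of type V collagenase (0.45 mg/mL), handpicked and cultured overnight in RPMI/10% FCS. They were exposed 3 h in KRBH (pH 7.4) to 2.8 mM or 16.7 mM glucose, ± vehicle (0.1% DMSO) or 1 or 5 μM test compound. Ten islets per group then had 1 h in low glucose, then 1 h at 37°C under the same conditions, in technical duplicates. Supernatant insulin and acid-ethanol-extracted content were measured by ELISA.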

C57BL/6 mice [5] = assay: Ex vivo platelet activation after intravenous injection; type: in vivo, mouse; settings: iv 0.3 μg/g BW; blood collected 10 min later
Method in brief: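 C57BL/6 mice (8–12 weeks, both sexes) received iv vehicle (1% DMSO in saline) or test compound at 0.3 μg/g BW. Blood was drawn 10 min later and washed platelets were isolated. Platelets were stimulated with agonist for 5 min at 37°C and stained 15 min for P-selectin and activated αIIbβ3 (JON/A). Flow cytometry read-out was geometric mean fluorescence intensity.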

C57BL/6 mice [6] = assay: Complete blood counts after intravenous injection; type: in vivo, mouse; settings: iv 0.3 μg/g BW; 10 min and 8 h after injection
C57BL/6 mice [7] = assay: Intravital microscopy, laser-induced cremaster arteriolar injury; type: in vivo, mouse; settings: iv 0.3 μg/g BW 10 min before IVM
Method in brief: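 Male mice (8–12 weeks) were anaesthetised with ketamine/xylazine ip. The cremaster was exteriorised and superfused with 37°C bicarbonate-buffered saline. Vehicle (1% DMSO) or test compound (0.3 μg/g BW) was given iv, and 10 min later DyLight 649 anti-CD42c (0.1 μg/g BW) was given. Laser ablation injured 3–4 arterioles per mouse. Median integrated platelet fluorescence was tracked over time, using […] per group.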

C57BL/6 mice [8] = assay: Tail bleeding time and hemoglobin content; type: in vivo, mouse; settings: iv 0.3 μg/g BW
C57BL/6 mice [9] = assay: tMCAO-induced ischemic stroke; type: in vivo, mouse; settings: iv 0.3 μg/g BW after 1 h tMCAO; 23 h reperfusion
Method in brief: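 Male mice, 10–12 weeks, were anaesthetised with 1.2%–1.5% isoflurane in oxygen and given buprenorphine-ER 0.1 μg/g ip. After 1 h MCA occlusion the filament was withdrawn to restore flow. Vehicle (1% DMSO) or test compound was then given iv. After 23 h reperfusion, Bederson score, grip strength and infarct volume were assessed.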

[10] = at concentrations required to reduce ERO1α activity; cited from earlier work

O=C(O)c1cc(N2N=C(C(F)(F)F)/C(=C/c3ccc(-c4ccccc4)o3)C2=O)ccc1Cl [EN460]
IC50 (Recombinant human ERO1α): 5.5 ± 1.6 µM
inhibition of H2O2 activity (Amplex Red assay): inhibits H2O2 activity
P-selectin exposure and αIIbβ3 integrin activation (mouse platelets [1]; 1-5 µM, low agonist: 0.01 U/mL thrombin, 0.025 μg/mL CRP, 0.5 μM U46619, 0.5 μM A23187, concentration-dependent): inhibited
P-selectin exposure and αIIbβ3 integrin activation (mouse platelets [1]; 2.5 or 5 μM, high agonist: thrombin 0.1 U/mL or CRP 0.2 μg/mL, weaker effect): still observed
P-selectin exposure and αIIbβ3 integrin activation in resting platelets (mouse platelets [1]; M6766 5 μM, EN460 2.5 or 5 μM, no agonist): appeared to enhance both events
platelet aggregation and ATP secretion (human platelets): had no effect
serotonin secretion from resting platelets (mouse platelets [2]; no agonist): enhanced serotonin secretion from resting platelets
serotonin secretion from activated platelets (mouse platelets [2]; thrombin or CRP): either enhancing or inhibiting secretion
agonist-induced DCF signal (ROS) (mouse platelets [3]; after thrombin): reduced the signal
ROS production in resting platelets (mouse platelets [3]; no agonist): moderately increased ROS production
CCL5 secretion in resting and activated platelets (mouse platelets [4]; 5 μM): appeared to increase CCL5 secretion
CCL5 secretion from activated platelets (mouse platelets [4]; various concentrations (1-5 μM), thrombin): inhibits CCL5 secretion
surface coverage and volume of platelet thrombi (mouse blood): significantly reduced
insulin secretion or content (pancreatic islet cells): did not reduce insulin secretion or content
P-selectin exposure and αIIbβ3 integrin activation following thrombin stimulation (ex vivo) (C57BL/6 mice [5]): moderate but significant reduction
complete blood counts (CBCs) (C57BL/6 mice [6]): did not alter CBCs
initial platelet adhesion at sites of laser injury (C57BL/6 mice [7]): without affecting initial platelet adhesion
platelet accumulation at sites of laser injury (C57BL/6 mice [7]): significantly inhibited platelet accumulation
tail bleeding times and blood loss (C57BL/6 mice [8]): did not prolong tail bleeding times or increase blood loss
Bederson score (C57BL/6 mice [9]): decreased the Bederson score
grip strength (C57BL/6 mice [9]): increased grip strength
infarct volume (C57BL/6 mice [9]): significantly reduced infarct volume
thiol reactivity [10]: exhibits thiol reactivity
